Here are results for one compound from ChEMBL document CHEMBL3124841, “Discovery of vinyl sulfones as a novel class of neuroprotective agents toward Parkinson's disease therapy” (J Med Chem, 2014).

Experiment [1] has as its system Mus musculus. In words: Inhibition of motor deficits in MPTP-induced C57Bl/6 mouse parkinson's disease model assessed as time taken to turn around at 10 mg/kg/day, po for 3 days administered first dose at 24 hrs prior to first injection of 4X 20 mg/kg, ip MPTP challenge by vertical grid test (reference value: 12.4 +/-1.8 s). It counts as functional.
Experiment [2] has as its target T1, Nuclear factor erythroid 2-related factor 2 (Mus musculus) (UniProt Q60795).
T1 sequence (whole entry): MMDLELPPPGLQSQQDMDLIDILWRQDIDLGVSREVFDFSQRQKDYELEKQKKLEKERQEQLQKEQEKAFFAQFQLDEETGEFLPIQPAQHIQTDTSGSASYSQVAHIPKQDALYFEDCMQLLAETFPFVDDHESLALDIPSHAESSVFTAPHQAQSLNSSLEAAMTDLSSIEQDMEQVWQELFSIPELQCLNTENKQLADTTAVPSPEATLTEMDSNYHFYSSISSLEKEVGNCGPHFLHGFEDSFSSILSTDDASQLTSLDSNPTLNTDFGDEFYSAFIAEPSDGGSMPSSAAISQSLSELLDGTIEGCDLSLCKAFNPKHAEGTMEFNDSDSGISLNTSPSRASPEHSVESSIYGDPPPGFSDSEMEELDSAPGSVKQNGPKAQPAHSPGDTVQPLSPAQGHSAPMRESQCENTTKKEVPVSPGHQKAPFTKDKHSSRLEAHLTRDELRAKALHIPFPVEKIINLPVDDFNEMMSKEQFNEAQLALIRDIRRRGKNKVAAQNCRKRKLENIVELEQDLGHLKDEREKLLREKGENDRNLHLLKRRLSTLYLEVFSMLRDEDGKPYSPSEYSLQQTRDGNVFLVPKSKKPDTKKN
In words: Induction of Nrf2-dependent GCLM protein expression in mouse CATH.a cells after 24 hrs by western blot analysis. It counts as cell-based. The gist of the method: (§1)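 Cells (CATH.a) exposed to graded concentrations for 24 h, lysed in RIPA buffer with protease inhibitors. Equal protein separated on 10% SDS gel, blotted; primary antibodies overnight at 4 °C, HRP secondary, chemiluminescence. Densitometry normalized to β-actin. At least duplicate cultures, fold of untreated control ± SEM.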
In general terms: A western blot detects proteins with antibodies after separation by electrophoresis.

The species entered for experiment [3] is Mus musculus. In words: Neuroprotection against BH4-induced mouse CATH.a cell death assessed as cell viability at 0.1 uM treated for 20 hrs prior to BH4 challenge for 24 hrs by LDH activity assay. It counts as functional. In short, it runs like this:
(§2)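 CATH.a cells at 2.4 × 10⁴/well given graded concentrations for 20 h, then 200 μM BH4 for an additional 24 h. Medium LDH activity from NADH oxidation with pyruvate, pH 7.4, read at 340 nm over 5 min. At least duplicate cultures, % untreated control ± SEM, compared against BH4-treated group.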

The target in experiment [4] is T1, Nuclear factor erythroid 2-related factor 2 (Mus musculus). Kind of experiment: Induction of Nrf2-dependent GCLC gene expression in mouse CATH.a cells at 2 uM after 6 hrs by RT-PCR analysis relative to control. It counts as cell-based. The gist of the method: (§3)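 CATH.a cells grown in RPMI 1640 with 8% horse serum and 4% FBS, exposed to graded concentrations for 6 h. mRNA analysed by RT-PCR with gene-specific primers, products run on 1% agarose gel, band densitometry normalized to GAPDH. At least duplicate cultures; fold induction versus untreated control ± SEM.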

For experiment [5] the target is unchanged. In words: Induction of Nrf2-dependent NQO1 gene expression in mouse CATH.a cells at 10 uM after 6 hrs by RT-PCR analysis relative to control. It counts as cell-based. The gist of the method:
as §3

Experiment [6] is filed under the species Mus musculus. In words: Neuroprotection against BH4-induced mouse CATH.a cell death assessed as cell viability at 0.1 uM treated for 20 hrs prior to BH4 challenge for 24 hrs by ATP assay. It counts as functional. In short, it runs like this: (§4)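 CATH.a cells (2.4 × 10⁴/well) pretreated with graded concentrations for 20 h, then challenged with 200 μM BH4 for a further 24 h. Viability as cellular ATP by CellTiter-Glo luminescence. At least duplicate cultures, percent of untreated control ± SEM, compared with BH4-treated cells.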

Experiment [7] deals with T1, Nuclear factor erythroid 2-related factor 2 (Mus musculus). Kind of experiment: Activation of Nrf2 in mouse CATH.a cells assessed as increase in total Nrf2 protein level at 1 uM after 24 hrs by western blot analysis. It counts as cell-based. The gist of the method: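 CATH.a cells (RPMI 1640, 8% horse serum, 4% FBS, 37 °C, 5% CO2) exposed to various concentrations for 24 h. Whole-cell lysate in RIPA buffer with protease inhibitors, 10% SDS-PAGE, Nrf2 immunoblot, chemiluminescence, densitometry normalized to β-actin. At least duplicate cultures, averaged, fold of untreated control ± SEM.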

In experiment [8] the test system is Mus musculus. In words: Inhibition of motor deficits in MPTP-induced C57Bl/6 mouse parkinson's disease model assessed as improvement in postural balance at 10 mg/kg/day, po for 3 days administered first dose at 24 hrs prior to first injection of 4X 20 mg/kg, ip MPTP challenge measured 6 days after last MPTP injection by hind-limb test. It counts as functional, organism-based. The gist of the method: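 C57Bl/6 males (n = 10/group), 10 mg/kg/day po for 3 days in N-methyl-2-pyrrolidone/20% Tween 80 saline. MPTP 4 × 20 mg/kg ip at 2 h intervals, begun 24 h after first dose. Six days after last MPTP injection, mice suspended by tail and hindlimb position scored 0−4. Mean ± SEM.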

The target in experiment [9] is T1, Nuclear factor erythroid 2-related factor 2 (Mus musculus). Kind of experiment: Induction of Nrf2-dependent HO1 protein level in mouse BV-2 cells at 20 uM after 24 hrs by sandwich ELISA relative to control. It counts as cell-based. The gist of the method:
(§5)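 Murine BV-2 microglia in DMEM/10% FBS, 2.0 × 10⁴ cells per well, treated at 20 μM for 24 h in triplicate. Lysates in NP-40 Tris buffer (pH 8.0) diluted tenfold; HO-1 measured by sandwich ELISA with HRP-streptavidin and Amplex Red fluorescence (ex 530/em 590 nm). Expressed as % of 0.04% DMSO vehicle control ± SEM; sulforaphane 5 μM as reference.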
(In an ELISA, binding on a coated surface is turned into a signal by an enzyme label.)

Experiment [10] has the same target. In words: Induction of Nrf2-dependent NQO1 protein expression in mouse CATH.a cells at 0.1 uM after 24 hrs by western blot analysis. It counts as cell-based. The gist of the method: as §1
The target is the same in experiment [11]. In words: Induction of Nrf2-dependent HO1 protein level in mouse BV-2 cells at 20 uM after 24 hrs by sandwich ELISA. It counts as cell-based. In short, it runs like this: as §5
For experiment [12] the target is unchanged. Kind of experiment: Induction of Nrf2-dependent GCLM gene expression in mouse CATH.a cells at 0.1 uM after 6 hrs by RT-PCR analysis. It counts as cell-based. The gist of the method: as §3
The species named for experiment [13] is Mus musculus. In words: Neuroprotection against BH4-induced mouse CATH.a cell death assessed as cell viability at >0.1 uM treated for 20 hrs prior to BH4 challenge for 24 hrs by LDH activity assay. It counts as functional. The gist of the method: as §2
The species named for experiment [14] is Mus musculus. In words: Neuroprotection against BH4-induced mouse CATH.a cell death assessed as cell viability at >0.1 uM treated for 20 hrs prior to BH4 challenge for 24 hrs by ATP assay. It counts as functional. The gist of the method: as §4

The structures appear in SMILES notation. Calls of active or inactive are those of the source. No cut-off for these calls is given here.

With `COc1ccccc1S(=O)(=O)/C=C/c1ccccc1Cl`, in experiment [1], the Time is 4 s. Moreover, the Activity entry in [2] was “Dose-dependent effect”; in experiment [11] it was 382%. Also, the result in experiment [3], in experiment [6], in experiment [7], in experiment [13] and in experiment [14] was Active. For the same compound, the values for the fold change (FC) in [4], in [5] and in [9] were 1.41, 5.67 and 3.8, respectively. The inhibition result in experiment [8] is “Active”. For the same compound, the outcome in experiment [10] and in experiment [12] was inactive.
